Source: ChEMBL document CHEMBL1136012, “Synthesis and structure-activity relationships of novel 7-substituted 1,4-dihydro-4-oxo-1-(2-thiazolyl)-1,8-naphthyridine-3-carboxylic acids as antitumor agents. Part 1” (J Med Chem, 2002)

Columns and labels:
P388 [1] = test: Cytotoxic activity of compound against Murine P388 Leukemia; assay type: functional, cell-based, Mus musculus
Procedure, shortened: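 Murine P388 cells were cultured in EMEM with 10% FBS, 2 mM glutamine, 50 units/mL penicillin and 50 μg/mL streptomycin. They were seeded at (1–2) × 10^4 cells/mL without preincubation and exposed to varying concentrations for 72 h at 37 °C, 5% CO2. MTT was then added for 4 h, formazan dissolved in DMSO and read at 570/690 nm.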

P388 [2] = test: […] antitumor activity of compound against P388 leukemia cells at a dose of 3.13 mg/kg; assay type: functional, Mus musculus
Procedure, shortened: (§1)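 In vivo study: BDF1 mice received 10^6 P388 leukemia cells ip as diluted ascites fluid. Test compounds were suspended in 0.4% CMC and given ip on days 1 and 5 after implantation, with seven mice per group. The endpoint is T/C% = median survival time of the treated group / median survival time of controls × 100.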

P388 [3] = test: […] antitumor activity of compound against P388 leukemia cells at a dose of 50 mg/kg; assay type: functional, Mus musculus; procedure, shortened: as §1
G-361 = test: Cytotoxic activity of compound against G-361 melanoma human tumor cell line; assay type: functional, cell-based
Procedure, shortened: (§2)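 Culture was in McCoy's 5A with 10% FBS. Cells were seeded at (1–2) × 10^4 cells/mL, preincubated for 24 h, then incubated with various concentrations for 72 h at 37 °C under 5% CO2. MTT was added for 4 h and the formazan dissolved in DMSO, with A570 read against 690 nm.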

SK-OV-3 = test: Cytotoxic activity of compound against SK-OV-3 ovary human tumor cell line; assay type: functional, cell-based; conditions: SK-OV-3, Female gonad
Procedure, shortened: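 SK-OV-3 cells were maintained in McCoy's 5A with 15% FBS. After seeding at (1–2) × 10^4 cells/mL and 24 h preincubation, wells received graded concentrations for 72 h at 37 °C, 5% CO2. A 4 h MTT incubation followed, with DMSO solubilization and absorbance at 570/690 nm.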

HT-29 = test: Cytotoxic activity of compound against HT-29 colon human tumor cell line; assay type: functional, cell-based; procedure, shortened: as §2
A-427 = test: Cytotoxic activity of compound against A-427 lung human tumor cell line; assay type: functional, cell-based
Procedure, shortened: (§3)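 Cells were kept in EMEM with 10% FBS, 2 mM glutamine, NEAA and 1 mM sodium pyruvate. They were seeded at (1–2) × 10^4 cells/mL and preincubated for 24 h. They were then exposed to graded concentrations for 72 h at 37 °C in 5% CO2. MTT was added for a further 4 h and the formazan dissolved in DMSO, with absorbance at 570/690 nm.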

P388 [4] = test: In vitro antitumor activity of compound against P388 leukemia cells at a dose of […] mg/kg; assay type: functional, Mus musculus; set-up: concentration or dose not given beside the values
[5] = Cytotoxic activity of compound against AZ-521 stomach human tumor cell line; assay type: functional
Procedure, shortened: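 AZ-521 cells were grown in EMEM with 10% FBS, 2 mM glutamine and NEAA. They were plated at (1–2) × 10^4 cells/mL and preincubated for 24 h, then treated with a range of concentrations for 72 h at 37 °C, 5% CO2. After a 4 h MTT step, the formazan was dissolved in DMSO and read at 570 nm (reference 690 nm).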

[6] = Cytotoxic activity of compound against SCaBER bladder squamous human tumor cell line; assay type: functional, cell-based; procedure, shortened: as §3
P388 [7] = test: […] antitumor activity of compound against P388 leukemia cells at a dose of 6.25 mg/kg; assay type: functional; conditions: Mus musculus; procedure, shortened: as §1
[8] = Mus musculus, P388, read-out: IC50

Cc1cnc(-n2cc(C(=O)O)c(=O)c3cc(F)c(N4CCC(N)C4)nc32)s1.Cl (stereo not given)
IC50 (P388 [1]; [8]): 0.26 µg/mL

Cl.N[C@@H]1CCN(c2nc3c(cc2F)c(=O)c(C(=O)O)cn3-c2nccs2)C1
IC50 (P388 [1]; [8]): 0.016 µg/mL

Cl.NC1CCN(c2nc3c(cc2F)c(=O)c(C(=O)O)cn3-c2ccccn2)C1 (stereo not given)
IC50 (P388 [1]; [8]): > 10 µg/mL

Cl.NC1CCN(c2nc3c(cc2F)c(=O)c(C(=O)O)cn3-c2ncc(Cl)s2)C1 (stereo not given)
IC50 (P388 [1]; [8]): 0.094 µg/mL

CO[C@H]1CN(c2nc3c(cc2F)c(=O)c(C(=O)O)cn3-c2nccs2)C[C@@H]1N.Cl (stereo in doubt; (S,S)-43j)
IC50 (P388 [1]; p388): 0.023 µg/mL

Cl.O=C(O)c1cn(-c2nccs2)c2nc(O)c(F)cc2c1=O
IC50 (P388 [1]; [8]): > 10 µg/mL

Cl.O=C(O)c1cn(-c2nccs2)c2nc(N3CCSCC3)c(F)cc2c1=O
IC50 (P388 [1]; [8]): 1.74 µg/mL

CO[C@@H]1CN(c2nc3c(cc2F)c(=O)c(C(=O)O)cn3-c2nccs2)C[C@H]1N.Cl
IC50 (P388 [1]; [8]): 0.068 µg/mL

Cl.NC1CCN(c2c(F)cc3c(=O)c(C(=O)O)cn(-c4nccs4)c3c2F)C1 (stereo not given)
IC50 (P388 [1]; [8]): 55 µg/mL

Cl.NC1CCN(c2ncc3c(=O)c(C(=O)O)cn(-c4nccs4)c3n2)C1 (stereo not given)
IC50 (P388 [1]; [8]): 0.047 µg/mL

CISPLATIN [listing 1 of 2 here]
IC50 (P388 [1]; p388): 0.011 µg/mL

Cc1cc(-n2cc(C(=O)O)c(=O)c3cc(F)c(N4CCC(N)C4)nc32)on1.Cl (stereo not given)
IC50 (P388 [1]; [8]): 0.58 µg/mL

CO[C@@H]1CN(c2nc3c(cc2F)c(=O)c(C(=O)O)cn3-c2nccs2)C[C@@H]1N.Cl
IC50 (P388 [1]; [8]): 0.084 µg/mL

Cl.O=C(O)c1cn(-c2nccs2)c2nc(N3CC[C@@H](O)C3)c(F)cc2c1=O
IC50 (P388 [1]; [8]): 0.065 µg/mL

Cl.O=C(O)c1cn(-c2nccs2)c2nc(N3CCCC3)c(F)cc2c1=O
IC50 (P388 [1]; [8]): 0.08 µg/mL

C[C@@H]1CN(c2nc3c(cc2F)c(=O)c(C(=O)O)cn3-c2nccs2)C[C@@H]1N.Cl
IC50 (P388 [1]; [8]): 0.057 µg/mL

CO[C@H]1CN(c2nc3c(cc2F)c(=O)c(C(=O)O)cn3-c2nccs2)C[C@@H]1N.Cl (stereo in doubt; 43j)
T/C (P388 [2]): 138% | T/C (P388 [3]): >375% | IC50 (G-361): 0.4 µg/mL | IC50 (SK-OV-3): 1.1 µg/mL | IC50 (HT-29): 2.1 µg/mL | IC50 (A-427): 0.42 µg/mL | T/C (P388 [4]): 238% | IC50 (P388 [1]; [8]): 0.038 µg/mL | IC50 [5]: 0.58 µg/mL | IC50 [6]: 0.78 µg/mL

Cl.O=C(O)c1cn(-c2nccs2)c2nc(N3C[C@@H]4CCCN[C@@H]4C3)c(F)cc2c1=O
IC50 (P388 [1]; [8]): 0.304 µg/mL

CISPLATIN [listing 2 of 2 here]
T/C (P388 [2]; Mus musculus): 239% | T/C (P388 [7]): 290%

Cl.NC1CCN(c2nc3c(cc2F)c(=O)c(C(=O)O)cn3-c2nc(-c3ccccc3)cs2)C1 (stereo not given)
IC50 (P388 [1]; [8]): 0.052 µg/mL

Cl.NC1CCN(c2cc3c(cn2)c(=O)c(C(=O)O)cn3-c2nccs2)C1 (stereo not given)
IC50 (P388 [1]; [8]): > 1 µg/mL

Cl.O=C(O)c1cn(-c2nccs2)c2nc(N3CC[C@H](O)C3)c(F)cc2c1=O
IC50 (P388 [1]; [8]): 0.02 µg/mL

Cl.O=C(O)c1cn(-c2nccs2)c2nc(N3CC4NCCOC4C3)c(F)cc2c1=O (stereo not given)
IC50 (P388 [1]; [8]): > 1 µg/mL

Cl.NC1CCN(c2nc3c(cc2F)c(=O)c(C(=O)O)cn3-c2nncs2)C1 (stereo not given)
IC50 (P388 [1]; [8]): 5.5 µg/mL

Cl.NCC1CCN(c2nc3c(cc2F)c(=O)c(C(=O)O)cn3-c2nccs2)C1 (stereo not given)
IC50 (P388 [1]; [8]): 0.101 µg/mL

Cl.O=C(O)c1cn(-c2nccs2)c2nc(-n3ccnc3)c(F)cc2c1=O
IC50 (P388 [1]; [8]): > 10 µg/mL

Cl.Cn1nccc1-n1cc(C(=O)O)c(=O)c2cc(F)c(N3CCC(N)C3)nc21 (stereo not given)
IC50 (P388 [1]; [8]): > 10 µg/mL

CC(C)(C)c1csc(-n2cc(C(=O)O)c(=O)c3cc(F)c(N4CCC(N)C4)nc32)n1.Cl (stereo not given)
IC50 (P388 [1]; [8]): 0.88 µg/mL

Cc1csc(-n2cc(C(=O)O)c(=O)c3cc(F)c(N4CCC(N)C4)nc32)n1.Cl (stereo not given)
IC50 (P388 [1]; [8]): 0.051 µg/mL

Cl.N[C@H]1CN(c2nc3c(cc2F)c(=O)c(C(=O)O)cn3-c2nccs2)C[C@@H]1O
IC50 (P388 [1]; [8]): 2.09 µg/mL
